From ChEMBL document CHEMBL4152256, “Structure-activity relationship of new antimalarial 1-aryl-3-susbtituted propanol derivatives: Synthesis, preliminary toxicity profiling, parasite life cycle stage studies, target exploration, and targeted delivery” (Eur J Med Chem, 2018)

How the values were obtained:
[1] = Drug encapsulation in liposomes assessed as encapsulation efficiency in citrate/phosphate buffered measured after ultracentrifugation by UV/Vis spectroscopy relative to untreated control; assay type: physicochemical; conditions: artificial membrane
Summary of the method: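 Compound loaded into DSPC:cholesterol:DSPE-PEG2000-Mal:DOPE-Rho (84.5:10:5:0.5) liposomes using a citrate (pH 4.0)/PBS pH gradient. Drug measured by UV/vis after SDS disruption at each step: citrate liposomes, after buffer exchange to PBS (chloroquine added to preformed liposomes here), and after ultracentrifugation. Encapsulation efficiency = % of drug that is encapsulated out of total drug in the sample.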

Plasmodium falciparum [2] = assay: Antiplasmodial activity against Plasmodium falciparum 3D7 late stage forms infected in immunoliposome encapsulated compound pre-loaded human RBC by [3H]-hypoxanthine incorporation assay; assay type: functional, organism-based; conditions: 3D7, Erythrocyte
Plasmodium falciparum [3] = assay: Antiplasmodial activity against Plasmodium falciparum 3D7 ring stage forms infected in human non-washed human RBC containing full drug dosages by [3H]-hypoxanthine incorporation assay; assay type: functional, organism-based; conditions: 3D7, Erythrocyte
Plasmodium falciparum [4] = assay: Antiplasmodial activity against chloroquine-sensitive Plasmodium falciparum 3D7 late forms infected in human RBC using compound encapsulated in to immunoliposome targeted to GPA incubated for 15 mins followed by compound removal and further incubation for 48 hrs by [3H]-hypoxanthine incorporation assay; assay type: functional, organism-based; conditions: 3D7, Erythrocyte
Plasmodium falciparum [5] = assay: Antiplasmodial activity against chloroquine-sensitive Plasmodium falciparum 3D7 ring forms infected in human RBC incubated for 15 mins followed by compound removal and further incubation for 48 hrs by [3H]-hypoxanthine incorporation assay; assay type: functional, organism-based; conditions: 3D7, Erythrocyte
Plasmodium falciparum [6] = assay: Ratio of IC50 for antiplasmodial activity against chloroquine-sensitive Plasmodium falciparum 3D7 late forms infected in human RBC incubated for 15 mins followed by compound removal and further incubation for 48 hrs by [3H]-hypoxanthine incorporation assay to IC50 for antiplasmodial activity against chloroquine-sensitive Plasmodium falciparum 3D7 late forms infected in human RBC using compound …; assay type: functional
Plasmodium falciparum [7] = assay: Antiplasmodial activity against Plasmodium falciparum 3D7 late stage forms infected in human non-washed human RBC containing full drug dosages by [3H]-hypoxanthine incorporation assay; assay type: functional, organism-based; conditions: 3D7, Erythrocyte
Plasmodium falciparum [8] = assay: Ratio of IC50 for antiplasmodial activity against chloroquine-sensitive Plasmodium falciparum 3D7 ring forms infected in human RBC incubated for 15 mins followed by compound removal and further incubation for 48 hrs by [3H]-hypoxanthine incorporation assay to IC50 for antiplasmodial activity against chloroquine-sensitive Plasmodium falciparum 3D7 ring forms infected in human RBC using compound …; assay type: functional
[9] = Drug internalization in liposomes assessed as zeta potential at 500 uM in presence of pH 4 citrate buffer solution (reference value: -2.73 mV); assay type: physicochemical; conditions: artificial membrane, pH 4, 500 µM
Summary of the method: (§1)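 Zeta potential of liposomes loaded with compound (500 µM drug per 10 mM lipid), measured in the pH 4.0 citrate hydration buffer and again after buffer exchange to PBS pH 7.4; drug-free liposomes of the same lipid composition served as reference.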

[10] = Drug internalization in liposomes assessed as zeta potential at 500 uM in presence of pH 7.4 PBS buffer solution (reference value: -16.48 mV); assay type: physicochemical; conditions: artificial membrane, pH 7.4, 500 µM; summary of the method: as §1
[11] = Genotoxicity in Salmonella typhimurium TA1535 harboring pSK1002 assessed as survival at 0.0005 mg/ml in presence of Sprague-Dawley rat liver S9 fraction after by SOS/umu assay relative to control; assay type: toxicity, organism-based; conditions: salmonella enterica subsp. enterica serovar typhimurium, read-out: Survival

N#Cc1ccc(N2CCC(NCCC(O)c3ccc(F)c4ccccc34)CC2)c(C(F)(F)F)c1 (stereo in doubt; 72)
Activity [1]: 101.4%
IC50 (Plasmodium falciparum [2]): 443 nM
IC50 (Plasmodium falciparum [3]): 181 nM
IC50 (Plasmodium falciparum [4]): 175 nM
IC50 (Plasmodium falciparum [5]): 867 nM
Ratio IC50 (Plasmodium falciparum [6]): 5.2
IC50 (Plasmodium falciparum [7]): 302 nM
Ratio IC50 (Plasmodium falciparum [8]): 5.9
Activity [9]: 8.54 mV
Activity [10]: -18.2 mV

OC(CCN1CCN(C(c2ccccc2)c2ccccc2)CC1)c1ccc(F)c(F)c1 (stereo unspecified)
viability at 0.0005 mg/ml [11]: 94.7%
